Measurements pooled from the literature.
Protocols differ between the studies behind these lines. ≈ marks a conversion by molar mass, not a printed value.

SMILES | target or system | test | system | setting | endpoint | result
N.N.[Cl][Pt][Cl] | BEAS-2B | cell growth or viability, MTT |  | 24 h | IC50 | > 100 µM
C[C@@H](N)[C@H](O)CCCCCCCC(=O)CCCCCCCCCCCCCC[C@@H](O[C@@H]1O[C@H](CO)[C@H](O)[C@H](O)[C@H]1O)[C@@H](C)N | Escherichia coli | microbial growth, resazurin | ATCC10536 | 50 µM | inhibition | 100%
CCn1cc(C(=O)O)c(=O)c2cc(F)c(N3CCNCC3)cc21 | Escherichia coli | microbial killing | ATCC 8739, ATCC8739 |  | MBC | 0.25 µM (≈ 0.0798 µg/mL)
CC(=O)NC[C@H]1CN(c2ccc(N3CCOCC3)c(F)c2)C(=O)O1 | Staphylococcus aureus | microbial growth, broth dilution | ATCC43300 MRSA |  | MIC | 2.3 µg/mL
Cc1sc2c(c1C)C(c1ccc(Cl)cc1)=N[C@H](CC(=O)OC(C)(C)C)c1nnc(C)n1-2 | HBL1 | cell growth or viability, ATP luminescence |  | 1 µM, 5 days | viability | 110%
CO/N=C(\C(=O)N[C@@H]1C(=O)N2C(C(=O)O)=C(COC(C)=O)CS[C@H]12)c1csc(N)n1 | Escherichia coli | microbial killing | ATCC 8739, ATCC8739 |  | MBC | 1 µM (≈ 0.455 µg/mL)
C[C@H]1COc2c(N3CCN(C)CC3)c(F)cc3c(=O)c(C(=O)O)cn1c23 | Escherichia coli | microbial growth | ATCCBAA2452 | drug-resistant strain | MIC | ≤ 0.03 µg/mL
N.N.[Cl][Pt][Cl] | HBL1 | cell growth or viability, ATP luminescence |  | 10 µM, 72 h | inhibition | 100%
NC[C@H]1OB(O)c2c(OCCCO)cccc21 | Escherichia coli | microbial growth | ATCC25922 | 16 h | MIC | 1.56 µM
C[C@@H](O)[C@H]1C(=O)N2C(C(=O)O)=C(S[C@@H]3CN[C@H](C(=O)N(C)C)C3)[C@H](C)[C@H]12 | Escherichia coli | microbial growth | ATCCBAA2452 | drug-resistant strain | MIC | > 8 µg/mL
CN1C(=O)/C(=N\Nc2ncc(-c3cc4ccccc4oc3=O)s2)c2cc(Cl)ccc21 | Staphylococcus aureus | microbial growth, broth dilution | ATCC43300 MRSA |  | MIC | 1.3 µg/mL
